ChEMBL document CHEMBL3351667, “A chemical tuned strategy to develop novel irreversible EGFR-TK inhibitors with improved safety and pharmacokinetic profiles” (J Med Chem, 2014)

Experiments:
[1] = tested on: SW-620; experiment: Growth inhibition of human SW620 cells at 5 uM; type: functional; conditions: read-out: GI
[2] = tested on: A-431; experiment: cells; type: functional, cell-based; conditions: Homo sapiens, A-431, 48 h
[3] = biological target: Epidermal growth factor receptor (Homo sapiens, UniProt P00533);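 further: inhibition of wild-type EGFR read out by HTRF, with a 5 min incubation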
Chain of Epidermal growth factor receptor (Homo sapiens, UniProt P00533) (P00533 whole entry): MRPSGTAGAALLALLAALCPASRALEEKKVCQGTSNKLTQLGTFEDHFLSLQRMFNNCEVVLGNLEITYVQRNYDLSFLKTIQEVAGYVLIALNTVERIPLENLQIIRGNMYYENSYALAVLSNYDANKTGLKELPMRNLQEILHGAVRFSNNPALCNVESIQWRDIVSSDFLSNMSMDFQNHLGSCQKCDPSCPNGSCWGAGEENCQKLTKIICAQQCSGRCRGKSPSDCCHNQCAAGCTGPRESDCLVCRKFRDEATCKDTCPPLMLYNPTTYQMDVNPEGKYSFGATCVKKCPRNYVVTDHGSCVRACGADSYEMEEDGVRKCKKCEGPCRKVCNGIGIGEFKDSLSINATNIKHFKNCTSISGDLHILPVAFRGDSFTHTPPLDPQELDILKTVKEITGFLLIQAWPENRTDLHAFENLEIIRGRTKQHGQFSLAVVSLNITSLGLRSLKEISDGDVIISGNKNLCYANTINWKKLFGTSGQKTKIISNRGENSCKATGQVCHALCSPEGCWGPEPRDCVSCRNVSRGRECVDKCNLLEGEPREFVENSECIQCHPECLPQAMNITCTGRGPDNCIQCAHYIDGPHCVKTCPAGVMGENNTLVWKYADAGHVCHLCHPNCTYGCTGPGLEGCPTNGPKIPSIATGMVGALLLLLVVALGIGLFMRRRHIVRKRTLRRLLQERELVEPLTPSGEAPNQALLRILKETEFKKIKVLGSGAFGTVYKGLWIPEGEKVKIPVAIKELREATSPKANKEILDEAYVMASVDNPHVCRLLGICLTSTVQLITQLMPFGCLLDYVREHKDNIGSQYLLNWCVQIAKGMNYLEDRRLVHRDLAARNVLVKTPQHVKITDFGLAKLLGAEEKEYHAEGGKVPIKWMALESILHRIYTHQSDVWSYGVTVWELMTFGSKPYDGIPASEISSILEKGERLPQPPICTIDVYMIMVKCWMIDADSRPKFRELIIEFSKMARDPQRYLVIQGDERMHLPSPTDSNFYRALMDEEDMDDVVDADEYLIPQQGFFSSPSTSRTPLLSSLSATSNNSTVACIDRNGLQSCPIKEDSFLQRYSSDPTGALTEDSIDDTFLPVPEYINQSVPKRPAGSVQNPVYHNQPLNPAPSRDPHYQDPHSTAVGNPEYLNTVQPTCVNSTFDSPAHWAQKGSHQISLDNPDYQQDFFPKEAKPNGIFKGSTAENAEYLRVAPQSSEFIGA

[4] = tested on: NCI-H1975; experiment: cells; type: functional, cell-based; conditions: Homo sapiens, NCI-H1975, 48 h
[5] = biological target: Cytochrome P450 2C9 (Homo sapiens, UniProt P11712); experiment: Inhibition of CYP2C9 in human hepatic microsomes after 20 mins by LC/MS/MS method; type: ADME, Liver
[6] = biological target: T1, hERG (KCNH2) (Homo sapiens, UniProt Q12809); experiment: Inhibition of human ERG assessed as reduction in channel currents at 10 uM
T1 sequence (Q12809 whole entry): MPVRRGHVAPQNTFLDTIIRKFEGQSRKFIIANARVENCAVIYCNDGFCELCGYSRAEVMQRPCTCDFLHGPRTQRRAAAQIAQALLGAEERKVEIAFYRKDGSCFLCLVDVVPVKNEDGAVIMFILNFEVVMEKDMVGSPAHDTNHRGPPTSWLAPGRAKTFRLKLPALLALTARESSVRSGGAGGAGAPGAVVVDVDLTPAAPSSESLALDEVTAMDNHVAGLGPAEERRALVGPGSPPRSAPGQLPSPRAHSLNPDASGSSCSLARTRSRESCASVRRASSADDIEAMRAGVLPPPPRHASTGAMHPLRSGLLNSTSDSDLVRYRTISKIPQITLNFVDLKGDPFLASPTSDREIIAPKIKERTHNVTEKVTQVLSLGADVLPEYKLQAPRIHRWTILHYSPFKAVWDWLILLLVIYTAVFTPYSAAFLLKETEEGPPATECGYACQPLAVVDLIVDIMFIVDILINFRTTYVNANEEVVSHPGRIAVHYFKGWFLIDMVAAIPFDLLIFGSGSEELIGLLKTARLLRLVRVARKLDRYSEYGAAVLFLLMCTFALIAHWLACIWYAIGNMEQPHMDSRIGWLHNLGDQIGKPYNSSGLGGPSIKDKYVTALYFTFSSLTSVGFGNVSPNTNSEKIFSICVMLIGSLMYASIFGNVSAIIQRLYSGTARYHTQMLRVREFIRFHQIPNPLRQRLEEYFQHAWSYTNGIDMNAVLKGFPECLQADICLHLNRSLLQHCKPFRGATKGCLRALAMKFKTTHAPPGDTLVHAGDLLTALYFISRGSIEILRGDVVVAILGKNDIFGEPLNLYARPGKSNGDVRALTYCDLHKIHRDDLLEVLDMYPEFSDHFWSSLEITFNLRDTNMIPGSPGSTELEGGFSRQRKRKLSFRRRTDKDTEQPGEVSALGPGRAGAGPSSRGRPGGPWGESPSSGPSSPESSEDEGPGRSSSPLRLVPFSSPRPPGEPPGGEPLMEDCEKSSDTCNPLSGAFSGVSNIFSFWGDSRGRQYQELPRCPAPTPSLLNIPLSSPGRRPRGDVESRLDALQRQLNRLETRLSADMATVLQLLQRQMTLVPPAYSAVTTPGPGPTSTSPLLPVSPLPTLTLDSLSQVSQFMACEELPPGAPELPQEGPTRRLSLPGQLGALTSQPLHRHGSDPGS

[7] = Intrinsic clearance in dog liver microsomes assessed per mg protein at 1 uM in presence of NADPH after 0.5 to 30 mins by LC/MS/MS method; type: ADME, Canis lupus familiaris; conditions: read-out: CLH
[8] = tested on: NCI-H1975; experiment: Antitumor activity against human NCI-H1975 cells xenografted in nude mouse assessed as reduction in tumor growth at 15 mg/kg/day, ig relative to untreated control; type: functional; conditions: route intragastric
[9] = Ratio of drug level in brain to plasma in BALB/c mouse at 30 mg/kg, po after 6 hrs by LC/MS/MS method; type: ADME, organism-based; design: dose 30 mg/kg, route oral; conditions: read-out: BPR
In short: (§1)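 BALB/c mice received a single oral dose of 30 mg/kg. Drug concentrations in lung, brain and plasma were measured at multiple time points over 6 h. Mean tissue levels are expressed as a lung/plasma/brain ratio, with plasma set to 1.0.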

[10] = Apparent clearance in BALB/c mouse at 10 mg/kg, po after 24 hrs by LC/MS/MS method; type: ADME, organism-based; design: dose 10 mg/kg, route oral; conditions: BALB/c, in vivo, read-out: CL(app)
[11] = Intrinsic clearance in monkey liver microsomes assessed per mg protein at 1 uM in presence of NADPH after 0.5 to 30 mins by LC/MS/MS method; type: ADME, Macaca mulatta; conditions: rhesus monkey, read-out: CLH
[12] = biological target: T2, Cytochrome P450 1A2 (Homo sapiens, UniProt P05177); experiment: Inhibition of CYP1A2 in human hepatic microsomes after 20 mins by LC/MS/MS method; type: ADME, Liver
T2 sequence (P05177 whole entry): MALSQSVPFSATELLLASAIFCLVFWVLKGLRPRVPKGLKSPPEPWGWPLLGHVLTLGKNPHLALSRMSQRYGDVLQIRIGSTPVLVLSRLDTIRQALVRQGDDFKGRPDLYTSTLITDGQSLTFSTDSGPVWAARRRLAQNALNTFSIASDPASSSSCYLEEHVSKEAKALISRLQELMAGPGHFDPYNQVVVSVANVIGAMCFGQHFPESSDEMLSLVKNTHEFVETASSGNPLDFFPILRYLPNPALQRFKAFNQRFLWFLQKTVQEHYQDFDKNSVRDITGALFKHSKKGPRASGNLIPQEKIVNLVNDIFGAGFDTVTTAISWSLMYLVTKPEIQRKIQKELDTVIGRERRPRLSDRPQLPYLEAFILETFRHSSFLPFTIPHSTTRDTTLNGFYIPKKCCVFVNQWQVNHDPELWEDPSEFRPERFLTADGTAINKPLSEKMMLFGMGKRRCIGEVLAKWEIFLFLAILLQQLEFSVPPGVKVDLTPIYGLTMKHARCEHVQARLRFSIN

[13] = tested on: NCI-H1975; experiment: Antitumor activity against human NCI-H1975 cells xenografted in nude mouse assessed as reduction in tumor growth at 15 to 60 mg/kg/day, ig relative to untreated control; type: functional, organism-based
[14] = AUC (0 to infinity) in BALB/c mouse at 10 mg/kg, po after 24 hrs by LC/MS/MS method; type: ADME, organism-based, Plasma; design: dose 10 mg/kg, route oral, time infinity; conditions: BALB/c, plasma
[15] = biological target: Cytochrome P450 3A4 (Homo sapiens, UniProt P08684); experiment: Inhibition of CYP3A4 in human hepatic microsomes after 20 mins by LC/MS/MS method; type: ADME, Liver
[16] = biological target: Cytochrome P450 2D6 (Homo sapiens, UniProt P10635); experiment: Inhibition of CYP2D6 in human hepatic microsomes after 20 mins by LC/MS/MS method; type: ADME, Liver
[17] = Ratio of drug level in lung to plasma in BALB/c mouse at 30 mg/kg, po after 6 hrs by LC/MS/MS method; type: ADME, organism-based; design: dose 30 mg/kg, route oral; in short: as §1
[18] = Oral bioavailability in BALB/c mouse at 10 mg/kg after 24 hrs by LC/MS/MS method; type: ADME, organism-based; conditions: in vivo
[19] = tested on: NCI-H1975; experiment: Antitumor activity against human NCI-H1975 cells xenografted in nude mouse assessed as reduction in tumor growth at 30 mg/kg/day, ig relative to untreated control; type: functional; conditions: route intragastric
[20] = biological target: Receptor tyrosine-protein kinase erbB-2 (Homo sapiens, UniProt P04626); experiment: Inhibition of wild type HER2 (unknown origin) incubated for 5 mins by HTRF assay
Chain of Receptor tyrosine-protein kinase erbB-2 (P04626 whole entry): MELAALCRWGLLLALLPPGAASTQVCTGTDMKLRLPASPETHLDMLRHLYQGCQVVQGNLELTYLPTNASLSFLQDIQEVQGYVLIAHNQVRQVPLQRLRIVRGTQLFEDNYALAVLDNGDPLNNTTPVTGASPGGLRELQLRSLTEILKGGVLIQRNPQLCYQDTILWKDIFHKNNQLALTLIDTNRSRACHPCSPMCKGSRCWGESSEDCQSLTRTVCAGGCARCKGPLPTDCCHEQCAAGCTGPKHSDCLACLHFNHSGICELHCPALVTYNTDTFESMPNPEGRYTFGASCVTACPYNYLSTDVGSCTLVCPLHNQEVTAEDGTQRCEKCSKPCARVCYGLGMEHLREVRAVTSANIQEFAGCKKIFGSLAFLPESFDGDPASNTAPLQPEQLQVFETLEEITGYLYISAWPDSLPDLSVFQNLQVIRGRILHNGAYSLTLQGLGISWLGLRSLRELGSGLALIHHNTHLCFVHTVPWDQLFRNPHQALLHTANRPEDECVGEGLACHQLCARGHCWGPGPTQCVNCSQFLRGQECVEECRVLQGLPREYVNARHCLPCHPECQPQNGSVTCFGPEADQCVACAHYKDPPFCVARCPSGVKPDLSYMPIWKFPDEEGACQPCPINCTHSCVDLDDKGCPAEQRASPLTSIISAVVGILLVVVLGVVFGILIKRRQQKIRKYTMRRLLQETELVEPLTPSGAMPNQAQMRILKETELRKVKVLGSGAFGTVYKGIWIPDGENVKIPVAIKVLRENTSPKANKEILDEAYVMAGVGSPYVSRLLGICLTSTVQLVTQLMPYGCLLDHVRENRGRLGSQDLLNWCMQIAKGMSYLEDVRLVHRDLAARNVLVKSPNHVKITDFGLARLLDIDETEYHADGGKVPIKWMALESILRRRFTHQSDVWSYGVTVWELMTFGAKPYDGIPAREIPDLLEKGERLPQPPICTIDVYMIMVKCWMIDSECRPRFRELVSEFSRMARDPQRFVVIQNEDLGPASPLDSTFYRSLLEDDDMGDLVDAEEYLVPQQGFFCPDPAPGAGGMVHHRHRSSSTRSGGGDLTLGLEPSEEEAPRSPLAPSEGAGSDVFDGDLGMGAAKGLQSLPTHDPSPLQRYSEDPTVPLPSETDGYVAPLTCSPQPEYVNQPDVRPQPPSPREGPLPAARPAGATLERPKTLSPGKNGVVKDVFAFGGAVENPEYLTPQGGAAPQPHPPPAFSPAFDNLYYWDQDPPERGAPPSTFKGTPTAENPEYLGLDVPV

[21] = tested on: NCI-H1975; experiment: Antitumor activity against human NCI-H1975 cells xenografted in nude mouse assessed as reduction in tumor growth at 60 mg/kg/day, ig relative to untreated control; type: functional; conditions: route intragastric
[22] = Intrinsic clearance in rat liver microsomes assessed per mg protein at 1 uM in presence of NADPH after 0.5 to 30 mins by LC/MS/MS method; type: ADME; conditions: read-out: CLH
[23] = biological target: Epidermal growth factor receptor (Homo sapiens, UniProt P00533, T790M); type: protein assay
Chain of Epidermal growth factor receptor (Homo sapiens, UniProt P00533, T790M) (P00533 25-1210 T790M limits assumed): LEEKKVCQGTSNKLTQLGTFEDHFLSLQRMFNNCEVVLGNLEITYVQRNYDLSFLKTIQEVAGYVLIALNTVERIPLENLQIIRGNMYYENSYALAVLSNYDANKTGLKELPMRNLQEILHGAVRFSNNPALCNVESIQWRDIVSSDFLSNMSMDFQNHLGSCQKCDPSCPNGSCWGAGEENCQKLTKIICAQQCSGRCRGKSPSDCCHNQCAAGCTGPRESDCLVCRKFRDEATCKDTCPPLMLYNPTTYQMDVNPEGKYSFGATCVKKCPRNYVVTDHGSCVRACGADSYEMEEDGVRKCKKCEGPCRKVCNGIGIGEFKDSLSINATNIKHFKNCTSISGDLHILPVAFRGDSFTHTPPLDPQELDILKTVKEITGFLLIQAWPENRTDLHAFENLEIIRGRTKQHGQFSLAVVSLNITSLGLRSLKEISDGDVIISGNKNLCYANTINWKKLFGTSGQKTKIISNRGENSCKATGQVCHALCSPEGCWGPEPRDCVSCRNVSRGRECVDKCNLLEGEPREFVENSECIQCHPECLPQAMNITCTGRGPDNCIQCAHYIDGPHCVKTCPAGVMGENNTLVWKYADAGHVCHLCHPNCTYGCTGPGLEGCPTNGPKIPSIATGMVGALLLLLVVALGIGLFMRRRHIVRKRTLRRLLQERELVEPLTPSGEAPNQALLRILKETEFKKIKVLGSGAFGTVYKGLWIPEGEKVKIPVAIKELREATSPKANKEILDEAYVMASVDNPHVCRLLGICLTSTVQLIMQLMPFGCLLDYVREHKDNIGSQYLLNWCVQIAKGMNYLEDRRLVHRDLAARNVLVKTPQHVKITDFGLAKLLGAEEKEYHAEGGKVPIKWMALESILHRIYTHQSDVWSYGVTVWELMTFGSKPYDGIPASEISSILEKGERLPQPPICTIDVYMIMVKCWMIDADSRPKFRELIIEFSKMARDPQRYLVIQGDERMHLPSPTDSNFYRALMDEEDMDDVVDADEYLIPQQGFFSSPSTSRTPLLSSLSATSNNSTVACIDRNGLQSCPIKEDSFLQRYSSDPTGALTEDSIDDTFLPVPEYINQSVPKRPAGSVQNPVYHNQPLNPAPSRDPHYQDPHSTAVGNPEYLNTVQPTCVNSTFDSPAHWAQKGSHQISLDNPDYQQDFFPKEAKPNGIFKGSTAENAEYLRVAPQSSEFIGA

[24] = tested on: NCI-H1975; experiment: Toxicity in human NCI-H1975 cells xenografted nude mouse assessed as induction of mortality at 30 mg/kg/day, ig; type: organism-based; design: route intragastric; conditions: in vivo, po
In short: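 H1975 NSCLC xenografts set up by subcutaneous inoculation of 3.0 × 10⁷ cells into nude mice. Dosing began at mean tumour size 50−150 mm³. Randomised mice received compound by ig gavage […] for 9 days. Vehicle control was 0.5% CMC-Na + 0.4% Tween80 at 10 mL/kg. Mortality and body weight were monitored during treatment.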

[25] = Intrinsic clearance in human liver microsomes assessed per mg protein at 1 uM in presence of NADPH after 0.5 to 30 mins by LC/MS/MS method; type: ADME; conditions: read-out: CLH
[26] = biological target: Cytochrome P450 2C19 (Homo sapiens, UniProt P33261); experiment: Inhibition of CYP2C19 in human hepatic microsomes after 20 mins by LC/MS/MS method; type: ADME, Liver
[27] = tested on: Mus musculus; experiment: Apparent volume of distribution in BALB/c mouse at 10 mg/kg, po after 24 hrs by LC/MS/MS method; type: ADME, organism-based; design: dose 10 mg/kg, route oral; conditions: in vivo
[28] = biological target: T1, hERG (KCNH2); experiment: Inhibition of human ERG assessed as reduction in channel currents at 1 uM
[29] = Cmax in BALB/c mouse at 10 mg/kg, po after 24 hrs by LC/MS/MS method; type: ADME, organism-based; design: dose 10 mg/kg, route oral; conditions: in vivo
[30] = Intrinsic clearance in mouse liver microsomes assessed per mg protein at 1 uM in presence of NADPH after 0.5 to 30 mins by LC/MS/MS method; type: ADME; conditions: read-out: CLH
[31] = tested on: Mus musculus; experiment: AUC (0 to infinity) in BALB/c mouse at 5 mg/kg, po after 24 hrs by LC/MS/MS method; type: ADME, organism-based, Plasma; design: time infinity, dose 5 mg/kg, route oral; conditions: in vivo, 24 h
[32] = Oral bioavailability in BALB/c mouse at 5 mg/kg after 24 hrs by LC/MS/MS method; type: ADME, organism-based; conditions: in vivo
[33] = tested on: Mus musculus; experiment: Apparent clearance in BALB/c mouse at 5 mg/kg, po after 24 hrs by LC/MS/MS method; type: ADME, organism-based; design: dose 5 mg/kg, route oral; conditions: in vivo, 24 h
[34] = tested on: Mus musculus; experiment: Apparent volume of distribution in BALB/c mouse at 5 mg/kg, po after 24 hrs by LC/MS/MS method; type: ADME, organism-based; design: dose 5 mg/kg, route oral; conditions: in vivo
[35] = Cmax in BALB/c mouse at 5 mg/kg, po after 24 hrs by LC/MS/MS method; type: ADME, organism-based; design: dose 5 mg/kg, route oral; conditions: in vivo

In the case of `COc1cccc2c1C(=O)c1c(O)c3c(c(O)c1C2=O)C[C@@](O)(C(=O)CO)C[C@@H]3O[C@H]1C[C@H](N)[C@H](O)[C@H](C)O1` [DOXORUBICIN], the inhibition of growth at 5 µM [1] is reported as 79.8%.

`CCOc1cc2ncnc(Nc3ccc(Oc4ccc(C)nc4)c(Cl)c3)c2cc1NC(=O)/C(F)=C\CN1CCCCC1` showed an IC50 [2] of 24.8 µM, an IC50 [3] of 0.0392 µM and an IC50 [4] of 6.42 µM.

In the case of `COc1cc2ncnc(Nc3ccc(F)c(Cl)c3)c2cc1NC(=O)/C(F)=C\CN1CCOCC1`, the IC50 [2] is reported as 0.83 µM and the IC50 [4] is reported as 1.11 µM.

Work on `CN(C)C/C=C(\F)C(=O)Nc1cc2c(Nc3ccc(F)c(Cl)c3)ncnc2cc1O[C@H]1CCOC1` yielded an IC50 [5] greater than 10 µM, an inhibition at 10 µM [6] of 14.8% and a microsomal CLint at 1 µM [7] of 39 µL/min/mg. The T/C [8] was 42.5%, the inhibition of growth at 5 µM [1] was 11.5% and the Kp at 6 h [9] was 0.79. It also gave a CL/F [10] of 1.8 L/h/kg, a microsomal CLint at 1 µM [11] of 31 µL/min/mg and an IC50 [2] of 0.13 µM. For the same compound, the IC50 [12] was greater than 10 µM, the inhibition [13] was “Dose-dependent effect” and the AUC(0-inf) [14] was 10.4 µM·h. For the same compound, the IC50 [15] was greater than 10 µM, the IC50 [16] was greater than 10 µM and the Kp at 6 h [17] was 25. The bioavailability [18] was 84.7%, the T/C [19] was 19.5% and the IC50 [4] was 1.24 µM. For the same compound, the IC50 [20] was 0.149 µM, the T/C [21] was 9.4% and the microsomal CLint at 1 µM [22] was 14 µL/min/mg. The IC50 [23] was 0.00552 µM, the Activity [24] was “Non-toxic” and the microsomal CLint at 1 µM [25] was 2 µL/min/mg. For the same compound, the IC50 [26] was greater than 10 µM, the Vz [27] was 9.69 L/kg and the inhibition at 1 µM [28] was 0%. It also gave a Cmax [29] of 0.94 µM and a microsomal CLint at 1 µM [30] of 12 µL/min/mg.

`C=CC(=O)Nc1cc2c(Nc3ccc(F)c(Cl)c3)ncnc2cc1OCCCN1CCOCC1` [CANERTINIB] showed a microsomal CLint at 1 µM [7] of 26 µL/min/mg, a microsomal CLint at 1 µM [11] of 221 µL/min/mg and a microsomal CLint at 1 µM [22] of 105 µL/min/mg. For the same compound, the microsomal CLint at 1 µM [25] was 50 µL/min/mg and the microsomal CLint at 1 µM [30] was 5 µL/min/mg.

`COc1cc2ncnc(Nc3ccc(OCc4cccc(F)c4)c(Cl)c3)c2cc1NC(=O)/C(F)=C/CN(C)C` gave an IC50 [2] of 4.02 µM, an IC50 [3] of 0.00156 µM and an IC50 [4] of 2.06 µM. The IC50 [23] was 0.0021 µM.

Work on `O=C(Nc1cc2c(Nc3ccc(F)c(Cl)c3)ncnc2cc1O[C@H]1CCOC1)/C(F)=C/CN1CCOCC1` yielded an inhibition at 10 µM [6] of 11.1%, an IC50 [2] of 11.5 µM and an IC50 [4] of 4.37 µM. The IC50 [20] was 1.57 µM and the inhibition at 1 µM [28] was 0.94%.

Compound `CCOc1cc2ncnc(Nc3ccc(Oc4ccc(C)nc4)c(Cl)c3)c2cc1NC(=O)/C(F)=C/CN(C)C` has an IC50 [2] of 1.67 µM, an IC50 [3] of 0.0045 µM and an IC50 [4] of 2.49 µM. For the same compound, the IC50 [23] was 0.0071 µM.

`O=C(Nc1cc2c(Nc3ccc(F)c(Cl)c3)ncnc2cc1O[C@H]1CCOC1)/C(F)=C/CN1CCCCC1` showed an IC50 [2] of 1.56 µM, an IC50 [3] of 0.0026 µM and an IC50 [4] of 0.29 µM. For the same compound, the IC50 [23] was 0.0164 µM.

With `COc1cc2ncnc(Nc3ccc(F)c(Cl)c3)c2cc1NC(=O)/C(F)=C\CN1CCCCC1` the AUC [31] was 14.7 µM·min, the bioavailability [32] was 16.5% and the “CL(app)” value [33] was 7.2 L/h/kg. It also gave an IC50 [4] of 1.01 µM, a Vz [34] of 12.2 L/kg and a Cmax [35] of 0.09 µM.

Work on `COc1cc2ncnc(Nc3ccc(OCc4cccc(F)c4)c(Cl)c3)c2cc1NC(=O)/C(F)=C\CN(C)C` yielded an IC50 [2] of 1.69 µM, an IC50 [3] of 0.0013 µM and an IC50 [4] of 2 µM.

Compound `CCOc1cc2ncnc(Nc3ccc(Oc4ccc(C)nc4)c(Cl)c3)c2cc1NC(=O)/C(F)=C/CN1CCCCC1` has an IC50 [2] of 3.49 µM, an IC50 [3] of 0.0129 µM and an IC50 [4] of 3.6 µM. For the same compound, the IC50 [23] was 0.0379 µM.
